Assay results pooled from the literature.
Compare with care: the assays were run in different laboratories.
Target: Mitogen-activated protein kinase 9 (MAPK9, Homo sapiens, UniProt P45984)

Cc1nccc(COC(=O)N2C[C@@H]3[C@@H](CNC(=O)c4ccc5[nH]nnc5c4)[C@@H]3C2)n1  remaining binding (cell-free assay, competition with immobilised ligand; 1 µM): 95%
CC(C)(O)[C@H]1CC[C@H](Nc2ccc3ncc(-c4cccc(C(F)(F)F)c4)n3n2)CC1  remaining activity (enzyme activity, inhibitor; 1 µM): 109%
Cn1c2c(c3ccc(Cl)c(Cl)c31)C(C#N)C1(CCOCC1)NC2=O (centres unmarked)  ΔTm (thermal stability, DSF; 10 µM): 0 °C
Oc1cccc(-c2nc(N3CCOCC3)c3oc4ncccc4c3n2)c1  remaining signal (cell-free assay; 0.5 µM): 89.4%
CNC(=O)c1cc(Oc2ccc(NC(=O)Nc3ccc(Cl)c(C(F)(F)F)c3)cc2)ccn1  inhibition (enzyme activity, inhibitor; 0.3 µM): 7%
Cc1cnc(NC2CCOCC2)nc1-n1cnc(C(=O)NC(CN)c2cc(F)cc(Cl)c2)c1 (centres unmarked)  remaining activity (enzyme activity, inhibitor, radiometric; 1 µM): 72%
CC(C)CC(=O)N1CCc2nc(-c3ccc(Br)cc3)nc(N(C)Cc3ccccc3)c2C1  remaining binding (cell-free assay, competition with immobilised ligand; 0.1 µM): 72%
Nc1ncnc2occ(-c3ccc(NC(=O)Nc4cc(C(F)(F)F)ccc4F)cc3)c12  remaining signal (cell-free assay, inhibitor; 20 µM): 0%
CCC1(CC)NC(=O)c2c(c3ccc(Cl)c(Cl)c3n2C)C1C#N (centres unmarked)  ΔTm (thermal stability, DSF; 10 µM): 0.1 °C
CC(=O)N1CCC(c2ccc(C(=O)NC3=NCCN3)cc2C(F)(F)F)CC1  remaining binding (cell-free assay, competition with immobilised ligand; 1 µM): 92%
COc1cc(/C=C/C(=O)CC(=O)/C=C/c2ccc(O)c(OC)c2)ccc1O  activity vs control (enzyme activity, inhibitor; 1 µM): 104%
CCCS(=O)(=O)Nc1ccc(F)c(C(=O)c2c[nH]c3ncc(-c4ccc(Cl)cc4)cc23)c1F  inhibition (enzyme activity, inhibitor; 1 µM): < 10%
C[C@@H](c1cccc(C#N)c1)n1cc(Cl)cc(C(N)=O)c1=N  remaining binding (cell-free assay, competition with immobilised ligand; 1 µM): 82%
Cc1ccc(C(=O)NCc2ccsc2)cc1C#Cc1cn(C(C)C)c2ncnc(N)c12  activity vs control (enzyme activity, inhibitor; 1 µM): 85%
COc1cc(Nc2cnc(C#N)c(O[C@H](C)CN(C)C)n2)ncc1-c1cnn(C)c1  remaining activity (enzyme activity, inhibitor, radiometric; 10 µM): 79%
Cn1c2c(c3ccc(Cl)c(Cl)c31)C(C#N)C1(CCCC1)NC2=O (centres unmarked)  ΔTm (thermal stability, DSF; 10 µM): -0.1 °C
Oc1cccc(-c2nc(N3CCOCC3)c3oc4ncccc4c3n2)c1  remaining activity (enzyme activity, inhibitor; 10 µM): 100%
Clc1ccc(Nc2nnc(Cc3ccncc3)c3ccccc23)cc1  remaining signal (cell-free assay; 0.5 µM): 97.5%
Cc1ccc(NC(=O)c2ccc(C)c(C(F)(F)F)c2)cc1C#Cc1nn(C2CCC(O)CC2)c2ncnc(N)c12 (centres unmarked)  remaining signal (cell-free assay; 10 µM): 13%
CCN(CC)CCNC(=O)c1c(C)[nH]c(/C=C2\C(=O)Nc3ccc(F)cc32)c1C  remaining signal (cell-free assay; 0.5 µM): 96.7%
Cc1cc(NC(=O)c2cccc(S(F)(F)(F)(F)F)c2)cc(-n2ccn3nc(-c4cccnc4)cc23)c1  remaining binding (cell-free assay, competition with immobilised ligand; 1 µM): 76.9%
Nc1nc(NC2CCCCC2)sc1C(=O)c1ccccc1  remaining activity (enzyme activity, inhibitor; 10 µM): 39%
CC(C)(O)c1cncc(-c2nc3ccc(F)cc3n2C2CC2)c1  remaining binding (cell-free assay, competition with immobilised ligand; 1 µM): 100%
Cn1c2c(Cl)c(Cl)ccc2c2cn[nH]c(=O)c21  ΔTm (thermal stability, DSF; 10 µM): 0 °C
CN(C)C(=O)Cn1cc(-c2nc([C@@](C)(c3ccc(-c4cnc(N)nc4)cc3)C3CC3)no2)cn1  remaining binding (cell-free assay, competition with immobilised ligand; 1 µM): 75%
CC(C)(C)c1nc(-c2cccc(NS(=O)(=O)c3c(F)cccc3F)c2F)c(-c2ccnc(N)n2)s1  remaining activity (enzyme activity, inhibitor, radiometric; 1 µM): 105%
O=C(Nc1cnn(-c2csc(C(=O)NC3COC3)c2)c1)Nc1c(F)cccc1Cl  remaining activity (enzyme activity, inhibitor; 5 µM): 22.7%
Nc1nc(Nc2ccccc2)sc1C(=O)c1c(F)cccc1F  remaining activity (enzyme activity, inhibitor; 10 µM): 81%
C[S+]([O-])c1ccc(-c2nc(-c3ccncc3)c(-c3ccc(F)cc3)[nH]2)cc1 (centres unmarked)  remaining signal (cell-free assay; 0.5 µM): 100%
COc1cc2ncnc(Nc3ccc(Oc4ccccc4)cc3C)c2cc1OC  inhibition (enzyme activity, inhibitor; 1 µM): 5%
Cn1c2c(Cl)c(Cl)ccc2c2cc(N)[nH]c(=O)c21  ΔTm (thermal stability, DSF; 10 µM): 0.7 °C
COc1ccc2c(O[C@@H]3C[C@H]4C(=O)N[C@]5(C(=O)O)CC5/C=C\CCCCC[C@H](NC(=O)OC5CCCC5)C(=O)N4C3)cc(-c3csc(NC(=O)C(C)C)n3)nc2c1C (some centres unmarked)  remaining binding (cell-free assay, competition with immobilised ligand; 1 µM): 71%
